Measured values gathered from unrelated publications.
Compare with care: the assays were run in different laboratories.
F2 trypsin-like site: Prothrombin, trypsin-like site (F2, Bos taurus, UniProt P00735)
FLT3: Receptor-type tyrosine-protein kinase FLT3 (FLT3, Homo sapiens, UniProt P36888)
MTNR1A: Melatonin receptor type 1A (MTNR1A, Homo sapiens, UniProt P48039)
CYP51: Sterol 14-alpha demethylase (CYP51, Trypanosoma cruzi, UniProt Q7Z1V1)
Tmem97: Sigma intracellular receptor 2 (Tmem97, Rattus norvegicus, UniProt Q5U3Y7)
AURKA: Aurora kinase A (AURKA, Homo sapiens, UniProt O14965)
HTR2C: 5-hydroxytryptamine receptor 2C (HTR2C, Homo sapiens, UniProt P28335)

Compound | target | assay | setting | endpoint | result
CC(C)(C)[C@H](NC(=O)[C@H](CCCNC(=N)N)NC(=O)Cc1ccc(CN)cc1)C(=O)N[C@@H](CCONC(=N)N)C(=O)NCc1ccc(C(=N)N)cc1 | F2 trypsin-like site | enzyme activity, inhibitor | pH 8 | Ki | 13000 nM
c1cncc(-c2cccc(Nc3nccc(NC4CCNCC4)n3)c2)c1 | FLT3 | enzyme activity, inhibitor | – | IC50 | 8 nM
CCc1nnc(SCc2cc(C(=O)OC)cs2)[nH]1 | MTNR1A | cAMP, agonist, luciferase | – | EC50 | 17.8 nM
COc1ccc2c(Oc3ccc4c(C(=O)Nc5ccccc5N)cccc4c3)ccnc2c1 | Mitogen-activated protein kinase 11 (MAPK11, Homo sapiens, UniProt Q15759) | enzyme activity, inhibitor | – | IC50 | > 500 nM
COCC(C)Nc1ccnc(Nc2cccc(-c3cccnc3)c2)n1 (stereo not drawn) | FLT3 | enzyme activity, inhibitor | – | IC50 | < 6 nM
COc1ccc2c(c1)C(CNC(N)=O)Cc1ccccc1C2 (stereo not drawn) | MTNR1A | GTPγS binding, agonist, radiometric | cell membranes | EC50 | 28.2 nM
CC(C)(C)[C@H](NC(=O)[C@H](CCONC(=N)N)NC(=O)Cc1ccc(CNC(=N)N)cc1)C(=O)N[C@@H](CCCCN)C(=O)NCc1ccc(C(=N)N)cc1 | F2 trypsin-like site | enzyme activity, inhibitor | pH 8 | Ki | 61000 nM
COC(=O)c1nccc(N(C)CC2CCCCC2O)n1 (stereo not drawn) | MTNR1A | cAMP, agonist, luciferase | – | EC50 | 1860 nM
c1cncc(C2CCCC(Nc3nccc(NC4CCCCC4)n3)C2)c1 (stereo not drawn) | FLT3 | enzyme activity, inhibitor | – | IC50 | > 23000 nM
CC(C)c1ccc(NC(=O)O[C@@H](Cn2ccnc2)c2ccc(F)cc2)cc1 | CYP51 | binding | – | Kd | 83 nM
COc1cc2c(CCNC(C)=O)c[nH]c2cc1I | MTNR1A | cAMP, agonist, TR-FRET | – | EC50 | 6.61 nM
CC(C)(C)Nc1ccnc(Nc2cccc(-c3cccnc3)c2)n1 | FLT3 | enzyme activity, inhibitor | – | IC50 | 13 nM
O=C(NCCCn1ccnc1)O[C@H](Cn1ccnc1)c1ccc(F)cc1 | CYP51 | binding | – | Kd | 600 nM
c1cc(Nc2nccc(NC3CCCCC3)n2)cc(C2CC2)c1 | FLT3 | enzyme activity, inhibitor | – | IC50 | 2590 nM
CCc1ccc2scc(CCNC(C)=O)c2c1 | MTNR1A | cAMP, agonist, TR-FRET | – | EC50 | 39.8 nM
Fc1ccc(CNc2cccc(-c3nnc[nH]3)c2)c(F)c1 | MTNR1A | cAMP, agonist, luciferase | – | EC50 | 245 nM
Cc1cc2nc3c(=O)[nH]c(=O)nc-3n(C[C@H](O)[C@H](O)[C@H](O)COP(=O)(O)OP(=O)(O)OC[C@H]3O[C@@H](n4cnc5c(N)ncnc54)[C@H](O)[C@@H]3O)c2cc1C | DNA topoisomerase 2-alpha (TOP2A, Homo sapiens, UniProt P11388) | binding | lysate | Kd | 141 nM
O=C(O[C@@H](Cn1ccnc1)c1ccccc1)c1ccc(-c2ccccc2)cc1 | CYP51 | binding | – | Kd | 87 nM
O=C(NCCc1cccc2ccccc12)C1CCC1 | MTNR1A | β-arrestin recruitment, agonist | – | EC50 | 288 nM
O=C(Nc1ccc(Sc2ccc([N+](=O)[O-])cc2)cc1)O[C@@H](Cn1ccnc1)c1ccc(Cl)cc1 | CYP51 | binding | – | Kd | 715 nM
COc1cccc2c1CCN(C(=O)c1c[nH]nc1-c1ccc(Cl)s1)C2 | MTNR1A | cAMP, agonist, luciferase | – | EC50 | 76.3 nM

Compound | target | assay | setting | endpoint | result
O=C(NCCN1CCCCC1)c1cc(Br)ccc1OCCF | Tmem97 | ligand displacement, radioligand | cell membranes | Ki | 10.2 nM
Cc1cc(Nc2cc3ncccc3c(N[C@@H]3C[C@H]4CC[C@@H](C3)N4CCC#N)n2)n[nH]1 | AURKA | binding, competition with immobilised ligand | – | Kd | 66 nM
CN(Cc1ccsc1)c1ccnc(Cl)c1 | MTNR1A | cAMP, agonist, luciferase | – | EC50 | 2660 nM
COc1ccc(-c2nsc(NC(=O)[C@@H]3C[C@H]3C)c2C)cc1 | Metabotropic glutamate receptor 1 (Grm1, Rattus norvegicus, UniProt P23385) | ligand displacement, radioligand | – | Ki | 0.6 nM
COC(=O)c1cc(CSc2nnc(C3CC3)[nH]2)cs1 | MTNR1A | cAMP, agonist, luciferase | – | EC50 | 7.57 nM
COc1ccc2[nH]cc(CCNC(C)=O)c2c1I | MTNR1A | β-arrestin recruitment, agonist | – | EC50 | 52.5 nM
COC(=O)c1sc(N(C)Cc2ccc(OC)c(O)c2)nc1Cl | MTNR1A | cAMP, agonist, luciferase | – | EC50 | 14.5 nM
COc1cc2c(cc1OC)CN(CCCCn1ccc3c(OC)cccc31)C2 | Tmem97 | ligand displacement, radioligand | cell membranes | Ki | 6.3 nM
c1ccc(-c2ccc(Nc3nccc(NC4CCCCC4)n3)cc2)nc1 | FLT3 | enzyme activity, inhibitor | – | IC50 | 1880 nM
COc1ccc2ncn(CCNC(C)=O)c2c1 | MTNR1A | β-arrestin recruitment, agonist | – | EC50 | 871 nM
Cc1cnc(-c2ccc(-c3ccc(NC(=O)Nc4c(F)cc(F)cc4F)cc3F)c3c2C(=O)NC3)[nH]1 | AURKA | binding, competition with immobilised ligand | – | Kd | 2.9 nM
Cc1ccc(C(=O)Nc2ccc(Oc3cc4cnn(C)c4cc3-c3cn[nH]c3)c(F)c2)c(=O)n1-c1ccc(F)cc1 | Tyrosine-protein kinase receptor Tie-1 (TIE1, Homo sapiens, UniProt P35590) | binding, competition with immobilised ligand | – | Kd | 0.9 nM
Clc1ccc(CNc2cccc(-c3nnc[nH]3)c2)cc1Cl | MTNR1A | cAMP, agonist, luciferase | – | EC50 | 229 nM
CC(C)c1nc2cc(OCCCCN3CCN(c4cccc5c4OCCO5)CC3)ccc2s1 | HTR2C | cell-free assay, radioligand | – | Ki | 92 nM
CC(C)Nc1ccnc(Nc2ccc(C(N)=O)cc2)n1 | FLT3 | enzyme activity, inhibitor | – | IC50 | 213 nM
NC(=S)N/N=C1\C(=O)Nc2ccccc21 | Tmem97 | ligand displacement, radioligand | cell membranes | Ki | > 10000 nM
OC[C@@]12C[C@@H]1[C@@H](n1cnc3c(N[C@H](C4CCC4)C4CC4)nc(I)nc31)[C@H](O)[C@@H]2O | HTR2C | calcium signal, antagonist | – | Kb | 288 nM
COc1cc2c(CCNC(C)=O)c(I)[nH]c2cc1[N+](=O)[O-] | MTNR1A | GTPγS binding, agonist, radiometric | cell membranes | EC50 | 20.9 nM
c1ccc(N2CCCC(Nc3nccc(NC4CCCCC4)n3)C2)cc1 (stereo not drawn) | FLT3 | enzyme activity, inhibitor | – | IC50 | 3260 nM
CCC(=O)NC1Cc2ccccc2C(c2ccccc2)C1 (stereo not drawn) | MTNR1A | cAMP, agonist, TR-FRET | – | EC50 | 282 nM
CC(C)(C)[C@H](NC(=O)[C@H](CCONC(=N)N)NC(=O)Cc1ccc(CN)cc1)C(=O)N[C@@H](CCCCN)C(=O)NCc1ccc(C(=N)N)cc1 | F2 trypsin-like site | enzyme activity, inhibitor | pH 8 | Ki | 10000 nM
